Results published in ChEMBL document CHEMBL5329221, “A covalent fragment-based strategy targeting a novel cysteine to inhibit activity of mutant EGFR kinase” (RSC Med Chem, 2023).
Activity calls are given as the source filed them. No cut-off for these calls is given here.

Legend:
[1] = target: T1, Epidermal growth factor receptor (Homo sapiens, UniProt P00533, C797S/L858R/T790M); assay: Inhibition of N-terminal His6-tagged human EGFR L858R/T790M/C797S mutant expressed in Sf9 cells assessed as decrease in substrate phosphorylation incubated for 45 mins using Srctide as substrate in presence of 1mM of ATP by microplate reader analysis
Procedure, shortened: (§1)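 Compound in DMSO was preincubated 0, 20 or 60 min with 250 pg/µL EGFR_TM (residues 694-1022) in 20 mM HEPES pH 7.4, 5 mM MgCl2, 1 mM MnCl2, 0.003% Brij-35, 0.004% Tween-20, 2 mM DTT. […] EDTA stop; phosphorylation read by mobility-shift chip, ex 488/em 530 nm.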

[2] = test system: Epidermal growth factor receptor (Homo sapiens), P00533 [L858R]; assay: Inhibition of human EGFR L858R mutant assessed as decrease in substrate phosphorylation using Srctide as substrate preincubated for 15 mins followed by substrate addition in presence of 1mM of ATP and measured after 45 mins by microplate reader analysis; settings: time 60.0 min
Procedure, shortened: (§2)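 Panel format: compound at 1 µM final was preincubated 15 min with kinase in 20 mM HEPES pH 7.4, 5 mM MgCl2, 1 mM MnCl2, 0.003% Brij-35, 0.004% Tween-20, 2 mM DTT. ATP (1 mM) and Srctide (1.5 µM) were then added for 45 min. EDTA stop; mobility-shift read, ex 488/em 530 nm.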

[3] = target: T1, Epidermal growth factor receptor; assay: (§3) Inhibition of N-terminal His6-tagged human EGFR L858R/T790M/C797S mutant expressed in Sf9 cells assessed as decrease in substrate phosphorylation using Srctide as substrate preincubated for 60 mins followed by substrate addition in presence of 5uM of ATP and measured after 45 mins by microplate reader analysis
[4] = target: T1, Epidermal growth factor receptor; assay: as §3, with “20” for “60”
[5] = test system: Epidermal growth factor receptor (Homo sapiens), P00533 [UNDEFINED MUTATION]; assay: Inhibition of human EGFR d746-750/T790M mutant assessed as decrease in substrate phosphorylation using Srctide as substrate preincubated for 15 mins followed by substrate addition in presence of 1mM of ATP and measured after 45 mins by microplate reader analysis; settings: time 60.0 min
Procedure, shortened: (§4)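 Compound at 1 µM final, 15 min preincubation with mutant EGFR in mutant-EGFR buffer (5 mM MgCl2, 1 mM MnCl2) at 200 ng/mL for T790M/C797S/L858R, 180 ng/mL for d746-750/T790M, and 350 ng/mL for d746-750/T790M/C797S. Then 1 mM ATP plus 1.5 µM Srctide for 45 min. Mobility-shift read.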

[6] = target: Epidermal growth factor receptor (Homo sapiens) (UniProt P00533); assay: Inhibition of wild type human EGFR assessed as decrease in substrate phosphorylation using Srctide as substrate preincubated for 15 mins followed by substrate addition in presence of 1mM of ATP and measured after 45 mins by microplate reader analysis; settings: time 60.0 min
Procedure, shortened: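 Wild-type EGFR at 800 ng/mL was preincubated 15 min with 1 µM compound in 100 mM HEPES pH 7.4, 0.003% Brij-35, 0.004% Tween-20, 1 mM DTT. Then 1 mM ATP, 1.5 µM Srctide, 10 mM MgCl2 and 10 mM MnCl2 were added for 45 min. Mobility-shift read.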

[7] = target: MAP kinase-interacting serine/threonine-protein kinase 1 (Homo sapiens) (UniProt Q9BUB5); assay: Inhibition of human MNK1 assessed as decrease in substrate phosphorylation using 5FAM-KKKVSRSGLYRSPSMPENLNRPR-COOH as substrate preincubated for 15 mins followed by substrate addition in presence of 1mM of ATP and measured after 45 mins by microplate reader analysis; settings: time 60.0 min
Sequence of MAP kinase-interacting serine/threonine-protein kinase 1 (Homo sapiens) (Q9BUB5 whole entry, looked up): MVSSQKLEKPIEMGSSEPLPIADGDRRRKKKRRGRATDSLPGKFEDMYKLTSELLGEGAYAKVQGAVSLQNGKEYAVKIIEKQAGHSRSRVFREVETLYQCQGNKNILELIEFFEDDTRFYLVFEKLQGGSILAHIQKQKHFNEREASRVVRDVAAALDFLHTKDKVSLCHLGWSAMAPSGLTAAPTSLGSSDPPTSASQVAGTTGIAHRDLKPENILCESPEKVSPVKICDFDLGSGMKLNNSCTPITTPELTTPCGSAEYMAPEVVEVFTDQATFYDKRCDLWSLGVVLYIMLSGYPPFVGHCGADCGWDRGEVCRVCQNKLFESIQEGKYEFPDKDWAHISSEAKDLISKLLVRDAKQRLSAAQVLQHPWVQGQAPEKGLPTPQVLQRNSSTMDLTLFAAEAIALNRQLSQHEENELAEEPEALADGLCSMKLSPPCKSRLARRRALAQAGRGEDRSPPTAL
Procedure, shortened: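 MNK1 at 440 ng/mL was preincubated 15 min with 1 µM compound in 100 mM HEPES pH 7.4, 0.003% Brij-35, 0.004% Tween-20, 1 mM DTT. Then 1 mM ATP, 1.5 µM FL-Peptide 10 and 10 mM MgCl2 were added for 45 min. Mobility-shift read.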

[8] = target: T1, Epidermal growth factor receptor; assay: Inhibition of N-terminal His6-tagged human EGFR L858R/T790M/C797S mutant expressed in Sf9 cells assessed as decrease in substrate phosphorylation using Ulight-JAK1 peptide as substrate incubated for 1.5 hrs in presence of ATP by TR-FRET based LANCE Ultra kinase assay
Procedure, shortened: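 LANCE Ultra TR-FRET assay with 0.25 nM EGFR_TM, 1 µM ATP, 50 nM ULight-JAK1 peptide, 50 mM HEPES pH 7.5, 10 mM MgCl2, 5 mM MnCl2, 1 mM DTT, 0.015% Brij35, 5% DMSO, 1.5 h at 23°C. EDTA stop, Eu-anti-pTyr PT66, 1 h. Signal is the 665/620 nm ratio, normalised to no-protein controls. IC50 from a four-parameter fit, otherwise % inhibition at the top concentration.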

[9] = test system: Epidermal growth factor receptor (Homo sapiens), P00533 [L858R]; assay: Binding affinity to N-terminal His6-tagged human EGFR L858R mutant expressed in Sf9 cells at pH 7.4 assessed as covalent adduct at +277 Da formation at 0.3 to 1 uM incubated for 1 hrs by LC-MS analysis; settings: dose 0.3-1 µM
Procedure, shortened: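 EGFR (694-1022) L858R or L858R/C775S as N-terminal His-GST fusions from Sf9 cells, purified by Ni affinity then SEC. Each protein at 0.5 mg/ml was incubated with compound (0.3, 1 or 3 µM) in 20 mM Tris-HCl pH 7.5, 150 mM NaCl, 1 mM TCEP, 5% glycerol, 1 h at room temperature. SDS was added to 1% final, samples boiled 95°C 10 min, then UHPLC-MS.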

[10] = target: T1, Epidermal growth factor receptor; assay: as §3, with “1mM” for “5uM”; procedure, shortened: as §1
[11] = test system: Epidermal growth factor receptor (Homo sapiens), P00533 [UNDEFINED MUTATION]; assay: Inhibition of human EGFR d746-750 mutant assessed as decrease in substrate phosphorylation using Srctide as substrate preincubated for 15 mins followed by substrate addition in presence of 1mM of ATP and measured after 45 mins by microplate reader analysis; settings: time 60.0 min; procedure, shortened: as §2
[12] = test system: Epidermal growth factor receptor (Homo sapiens), P00533 [L858R,T790M]; assay: Inhibition of human EGFR T790M/L858R mutant assessed as decrease in substrate phosphorylation using Srctide as substrate preincubated for 15 mins followed by substrate addition in presence of 1mM of ATP and measured after 45 mins by microplate reader analysis; settings: time 60.0 min; procedure, shortened: as §2
[13] = target: T1, Epidermal growth factor receptor; assay: Inhibition of N-terminal His6-tagged human EGFR L858R/T790M/C797S mutant expressed in Sf9 cells assessed as decrease in substrate phosphorylation incubated for 45 mins using Srctide as substrate in presence of 5uM of ATP by microplate reader analysis
[14] = test system: Epidermal growth factor receptor (Homo sapiens), P00533 [UNDEFINED MUTATION]; assay: Inhibition of human EGFR d746-750/T790M/C797S mutant assessed as decrease in substrate phosphorylation using Srctide as substrate preincubated for 15 mins followed by substrate addition in presence of 1mM of ATP and measured after 45 mins by microplate reader analysis; settings: time 60.0 min; procedure, shortened: as §4

IC50 [1]: 1300 nM
inhibition [2]: > 80%
IC50 [3]: 167 nM
IC50 [4]: 239 nM
inhibition [5]: > 80%
inhibition [6]: > 80%
inhibition [7]: 26.5%
IC50 [8]: 900 nM
Activity [9]: inactive
IC50 [10]: 150 nM
inhibition [11]: > 80%
inhibition [12]: > 80%
IC50 [13]: 599 nM
inhibition [14]: > 80%
Structure (SMILES): C=CC(=O)Nc1cc(-c2cn(C)c3ccccc23)ncn1
